For assay [1], the target named is T1, Histamine H4 receptor (Homo sapiens, UniProt Q9H3N8). The assay can be described thus: Inhibitory activity determined by the inhibition of cAMP- stimulated beta-galactosidase transcription in SK-N-MC cells expressing the human Histamine H4 receptor. Format: cell-based. A digest of the protocol:
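SK-N-MC cells stably carrying human H4 receptor and a CRE-driven β-galactosidase reporter gene, grown overnight, then exposed 6 h at 37 °C to 1 μM forskolin plus ligand. Mean ± SEM, at least three independent experiments.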

Assay [2] concerns the target T1, Histamine H4 receptor. The experiment in a line: Intrinsic activity for Histamine H4 receptor. A digest of the protocol:
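SK-N-MC cells stably carrying human H4 receptor and a CRE-driven β-galactosidase reporter gene, grown overnight, then exposed 6 h at 37 °C to 1 μM forskolin plus ligand. Medium removed; cells held overnight at 4 °C in pH 8 phosphate buffer containing Triton and 4 mM ONPG; absorbance read at 405 nm. Mean ± SEM, at least three independent experiments.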

Assay [3] addresses T2, Histamine H3 receptor (Homo sapiens, UniProt Q9Y5N1). The assay can be described thus: Inhibitory activity measured by [3H]- N alpha- methyl-histamine binding to membranes of SK-N-MC cells expressing the human Histamine H3 receptor. The format is cell membranes.
The target of assay [4] is T2, Histamine H3 receptor. The experiment in a line: Inhibitory activity determined by the inhibition of cAMP- stimulated beta-galactosidase transcription in SK-N-MC cells expressing the human Histamine H3 receptor. Format: cell-based.
For assay [5], the target named is T1, Histamine H4 receptor. The assay can be described thus: Inhibitory activity measured by [3H]histamine binding to membranes of SK-N-MC cells expressing the human Histamine H4 receptor.

T1 sequence (Q9H3N8 whole entry): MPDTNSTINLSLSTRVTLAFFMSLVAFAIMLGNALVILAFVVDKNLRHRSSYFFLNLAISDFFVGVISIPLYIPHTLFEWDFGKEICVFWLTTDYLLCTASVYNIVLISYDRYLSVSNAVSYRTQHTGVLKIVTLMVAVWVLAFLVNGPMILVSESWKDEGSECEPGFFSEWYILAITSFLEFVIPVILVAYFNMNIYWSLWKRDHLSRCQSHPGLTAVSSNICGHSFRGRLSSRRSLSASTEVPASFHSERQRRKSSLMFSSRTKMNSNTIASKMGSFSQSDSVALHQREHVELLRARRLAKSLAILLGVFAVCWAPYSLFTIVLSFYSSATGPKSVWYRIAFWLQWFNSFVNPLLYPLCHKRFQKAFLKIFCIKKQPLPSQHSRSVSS
T2 sequence (Q9Y5N1 whole entry): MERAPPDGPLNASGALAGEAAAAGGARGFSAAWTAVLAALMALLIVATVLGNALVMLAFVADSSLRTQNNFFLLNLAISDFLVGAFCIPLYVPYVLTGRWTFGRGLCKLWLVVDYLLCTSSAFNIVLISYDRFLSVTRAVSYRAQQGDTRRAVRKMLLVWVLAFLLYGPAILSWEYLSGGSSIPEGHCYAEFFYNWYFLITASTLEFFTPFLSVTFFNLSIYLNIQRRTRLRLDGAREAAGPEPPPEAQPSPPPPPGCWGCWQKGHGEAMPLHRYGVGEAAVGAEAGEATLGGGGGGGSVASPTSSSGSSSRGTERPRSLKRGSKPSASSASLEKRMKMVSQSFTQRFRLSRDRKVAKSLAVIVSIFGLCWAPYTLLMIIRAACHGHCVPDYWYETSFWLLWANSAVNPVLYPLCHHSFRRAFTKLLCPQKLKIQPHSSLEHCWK

On to `c1nc(CCC2CCCNC2)c[nH]1` (centres undefined), for which the EC50 (commonly the midpoint of the concentration-response curve) at Histamine H4 receptor [1] was 2040 nM; at Histamine H3 receptor [4], 513 nM. In addition, the Intrinsic activity at Histamine H4 receptor [2] amounted to 0.48. The Ki – broadly, the dissociation constant of the complex between target and ligand, obtained from inhibition or displacement – is 182 nM at Histamine H3 receptor [3] and 324 nM at Histamine H4 receptor [5].

Regarding `c1nc(C2CCNCC2)c[nH]1`, the EC50 on Histamine H4 receptor [1] was above 10000 nM; on Histamine H3 receptor [4], 1820 nM. Besides, the results for the inhibition constant (Ki) on Histamine H3 receptor [3] and on Histamine H4 receptor [5] were 871 nM and 2190 nM, respectively.

In the case of `c1nc(C[C@@H]2CCNC2)c[nH]1`, the values for the EC50 on Histamine H4 receptor [1] and at Histamine H3 receptor [4] were 1020 nM and 0.389 nM, respectively. The molecule also had an Intrinsic activity at Histamine H4 receptor [2] of 0.8. The values for the Ki on Histamine H3 receptor [3] and on Histamine H4 receptor [5] were 1.41 nM and 141 nM, respectively.

Molecule `C[C@@H](N)Cc1c[nH]cn1` had an EC50 at Histamine H4 receptor [1] of 1120 nM. For the same molecule, the Intrinsic activity on Histamine H4 receptor [2] is 1.04.

Regarding `NCCCCCCc1cnc[nH]1`, the EC50 at Histamine H4 receptor [1] was above 10000 nM; at Histamine H3 receptor [4], 33.1 nM. The Ki was 10 nM on Histamine H3 receptor [3] and 759 nM at Histamine H4 receptor [5].

For the molecule `c1nc(CCCC2CCCNC2)c[nH]1` (centres undefined), the EC50 on Histamine H4 receptor [1] was above 10000 nM. In addition, affinity on Histamine H4 receptor [5] was put at a Ki of 389 nM.

With `NCC1CC1c1c[nH]cn1` (centres undefined), the EC50 on Histamine H4 receptor [1] was 1100 nM; at Histamine H3 receptor [4], 19.5 nM. In addition, the Intrinsic activity on Histamine H4 receptor [2] was 0.56. Besides, the Ki on Histamine H3 receptor [3] is 35.5 nM; at Histamine H4 receptor [5], 112 nM.

Turning to `N[C@H]1C[C@@H]1c1c[nH]cn1` [VUF-5297], the EC50 at Histamine H4 receptor [1] was 7080 nM; on Histamine H3 receptor [4], 5.89 nM. The same molecule came in with an Intrinsic activity on Histamine H4 receptor [2] of 0.61. In addition, the Ki on Histamine H3 receptor [3] is 9.33 nM; at Histamine H4 receptor [5], 1100 nM.

As to `c1nc(CC2CCCCN2)c[nH]1` (centres undefined), the half-maximal effective concentration (EC50) on Histamine H4 receptor [1] is above 10000 nM; at Histamine H3 receptor [4], 794 nM. On Histamine H4 receptor [5], this molecule had a Ki of 8910 nM.

Consider `O=C(c1c[nH]cn1)C1CCNCC1`, for which the results for the EC50 at Histamine H4 receptor [1] and on Histamine H3 receptor [4] were above 10000 nM and 2750 nM, respectively. For the same molecule, the inhibitory constant (Ki) on Histamine H4 receptor [5] was 479000 nM.

As for `C(=C1CCNCC1)c1c[nH]cn1`, the values for the EC50 at Histamine H4 receptor [1] and at Histamine H3 receptor [4] were above 10000 nM and 3.16 nM, respectively. In addition, the Ki is 5.89 nM on Histamine H3 receptor [3] and 1740 nM at Histamine H4 receptor [5].

Regarding `c1nc(CCC2CCCCN2)c[nH]1` (centres undefined), the 50% effective concentration (EC50) on Histamine H4 receptor [1] and at Histamine H3 receptor [4] was above 10000 nM in each case. On Histamine H4 receptor [5], this molecule showed a Ki of 4470 nM.

Consider `NCCCc1c[nH]cn1` [HOMOHISTAMINE], for which the EC50 at Histamine H4 receptor [1] is 214 nM; at Histamine H3 receptor [4], 42.7 nM. On Histamine H4 receptor [2], this molecule registered an Intrinsic activity of 0.82. Moreover, the Ki on Histamine H3 receptor [3] was 49 nM.

As to `c1nc(C[C@H]2CCNC2)c[nH]1`, the figures for the EC50 on Histamine H4 receptor [1] and at Histamine H3 receptor [4] were 417 nM and 2.09 nM, respectively. The Intrinsic activity at Histamine H4 receptor [2] came out at 0.85. Moreover, the values for the Ki on Histamine H3 receptor [3] and on Histamine H4 receptor [5] were 5.25 nM and 37.2 nM, respectively.

On to `NCCCCCc1c[nH]cn1` [IMPENTAMINE], for which the EC50 at Histamine H4 receptor [1] is above 10000 nM; at Histamine H3 receptor [4] it was 2.34 nM. Besides, the Ki at Histamine H4 receptor [5] is 372 nM.

Turning to `C1=C(c2c[nH]cn2)CCNC1`, the EC50 on Histamine H4 receptor [1] was above 10000 nM; on Histamine H3 receptor [4], 1510 nM. Also, the Ki is 4270 nM on Histamine H3 receptor [3] and 263000 nM on Histamine H4 receptor [5].

In the case of `c1nc(CCCC2CCCCN2)c[nH]1` (centres undefined), the EC50 at Histamine H4 receptor [1] is above 10000 nM; at Histamine H3 receptor [4], 324 nM. Besides, the results for the Ki at Histamine H3 receptor [3] and on Histamine H4 receptor [5] were 93.3 nM and 575 nM, respectively.

As for `c1nc(CCC2CCNCC2)c[nH]1`, the EC50 on Histamine H4 receptor [1] was above 10000 nM; on Histamine H3 receptor [4], 13.2 nM. Further, the Ki at Histamine H3 receptor [3] is 20 nM; at Histamine H4 receptor [5], 372 nM.

As to `c1nc(CC2CCNC2)c[nH]1` (centres undefined), the EC50 on Histamine H4 receptor [1] was 741 nM; at Histamine H3 receptor [4], 1.32 nM. The molecule also displayed an Intrinsic activity on Histamine H4 receptor [2] of 0.83. For the same molecule, the Ki on Histamine H3 receptor [3] was 3.63 nM; on Histamine H4 receptor [5], 51.3 nM.

Take `c1nc(CC2CCNCC2)c[nH]1` [IMMEPIP]: the figures for the EC50 at Histamine H4 receptor [1] and at Histamine H3 receptor [4] were 56.2 nM and 0.132 nM, respectively. This molecule had an Intrinsic activity at Histamine H4 receptor [2] of 0.73. On Histamine H3 receptor [3], this molecule had a Ki of 0.479 nM.

Consider `N[C@@H]1C[C@H]1c1cnc[nH]1` [VUF-5296], for which the concentration for a half-maximal effect (EC50) is above 10000 nM on Histamine H4 receptor [1] and 57.5 nM on Histamine H3 receptor [4]. In addition, the Ki at Histamine H3 receptor [3] was 67.6 nM; on Histamine H4 receptor [5], 3800 nM.

As to `C=C(c1c[nH]cn1)C1CCNCC1`, the EC50 on Histamine H4 receptor [1] is above 10000 nM; at Histamine H3 receptor [4], 2.34 nM. Further, the Ki at Histamine H3 receptor [3] was 3.98 nM; at Histamine H4 receptor [5] it was 2820 nM.

Take `c1nc(CC2CCCNC2)c[nH]1` (centres undefined): the EC50 on Histamine H4 receptor [1] was 3980 nM; at Histamine H3 receptor [4] it was 49 nM. This molecule also showed an Intrinsic activity at Histamine H4 receptor [2] of 0.64. The inhibition constant Ki was 67.6 nM at Histamine H3 receptor [3] and 617 nM on Histamine H4 receptor [5].

As to `c1ncc(CCCC2CCNCC2)[nH]1`, the figures for the EC50 on Histamine H4 receptor [1] and at Histamine H3 receptor [4] were above 10000 nM and 8.32 nM, respectively. Moreover, the Ki is 4.47 nM on Histamine H3 receptor [3] and 617 nM on Histamine H4 receptor [5].

Consider `NCCCCc1c[nH]cn1` [IMBUTAMINE], for which the figures for the EC50 at Histamine H4 receptor [1] and at Histamine H3 receptor [4] were 89.1 nM and 7.41 nM, respectively. This molecule gave an Intrinsic activity at Histamine H4 receptor [2] of 0.96. For the same molecule, the affinity on Histamine H3 receptor [3], expressed as Ki, was 4.07 nM.
